Laboratory results from ChEMBL document CHEMBL1136784, “Synthesis and biological evaluation of 14-alkoxymorphinans. 18. N-substituted 14-phenylpropyloxymorphinan-6-ones with unanticipated agonist properties: extending the scope of common structure-activity relationships” (J Med Chem, 2003).
Several values for one entry are separate records, joined by “and”; a condition that tells them apart may be missing. Identical values can stand only once.

Experiments:
[1] = molecular target: Opioid receptors; mu and delta (Mus musculus) (UniProt P42866+P32300); test: In vivo antinociceptive activity was determined upon subcutaneous administration in the mouse paraphenylquinone writhing test; assay type: functional, organism-based
Sequence of Opioid receptors; mu and delta (Mus musculus) (P32300 whole entry, looked up): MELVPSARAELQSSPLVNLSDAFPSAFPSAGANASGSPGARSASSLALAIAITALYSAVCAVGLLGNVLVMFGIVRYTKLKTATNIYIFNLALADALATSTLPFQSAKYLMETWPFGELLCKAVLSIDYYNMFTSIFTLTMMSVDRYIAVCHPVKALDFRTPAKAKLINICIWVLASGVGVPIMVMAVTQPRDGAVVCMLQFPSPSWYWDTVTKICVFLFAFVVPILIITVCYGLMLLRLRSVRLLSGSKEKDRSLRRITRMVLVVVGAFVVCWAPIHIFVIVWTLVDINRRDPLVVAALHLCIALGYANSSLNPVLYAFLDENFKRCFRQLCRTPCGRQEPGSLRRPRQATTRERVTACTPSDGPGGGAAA
Sequence of Opioid receptors; mu and delta (Mus musculus) (P42866 whole entry, looked up): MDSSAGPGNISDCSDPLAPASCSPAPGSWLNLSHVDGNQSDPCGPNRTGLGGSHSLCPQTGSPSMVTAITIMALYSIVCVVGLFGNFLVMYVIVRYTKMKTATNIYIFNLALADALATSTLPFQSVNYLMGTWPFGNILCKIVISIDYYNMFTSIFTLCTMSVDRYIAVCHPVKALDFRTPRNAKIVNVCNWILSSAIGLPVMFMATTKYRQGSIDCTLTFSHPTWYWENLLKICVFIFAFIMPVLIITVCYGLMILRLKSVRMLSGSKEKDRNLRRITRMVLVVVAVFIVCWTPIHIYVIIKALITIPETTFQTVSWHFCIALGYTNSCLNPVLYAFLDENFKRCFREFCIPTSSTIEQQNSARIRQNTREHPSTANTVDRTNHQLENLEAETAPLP
Procedure, shortened: (§1)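 Male ICR mice weighing 20-30 g, each animal tested only once. Drugs were given subcutaneously at a minimum of 3 doses, with 6-10 mice per dose. Assay procedures followed earlier published methods and their modifications.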

[2] = In vivo antinociceptive activity was determined upon subcutaneous administration in the mouse tail-flick test; assay type: functional; details: sc; procedure, shortened: as §1
[3] = molecular target: Kappa-type opioid receptor (Homo sapiens, UniProt P41145); test: biochemical; assay type: cell-based, CHO
Sequence of Kappa-type opioid receptor (P41145 whole entry): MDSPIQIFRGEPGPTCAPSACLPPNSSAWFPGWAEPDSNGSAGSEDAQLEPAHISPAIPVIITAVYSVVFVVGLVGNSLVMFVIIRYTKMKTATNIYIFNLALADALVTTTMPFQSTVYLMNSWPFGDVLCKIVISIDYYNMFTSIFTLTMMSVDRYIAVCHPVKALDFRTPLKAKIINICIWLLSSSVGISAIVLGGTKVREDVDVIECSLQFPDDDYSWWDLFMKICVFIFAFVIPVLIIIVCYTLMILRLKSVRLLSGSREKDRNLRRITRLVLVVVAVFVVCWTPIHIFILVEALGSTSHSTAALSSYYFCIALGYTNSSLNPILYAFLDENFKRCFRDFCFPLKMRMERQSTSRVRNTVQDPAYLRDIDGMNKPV

[4] = molecular target: Delta-type opioid receptor (Rattus norvegicus, UniProt P33533); test: In vitro binding affinity at opioid receptor delta 1 was determined in C6 rat glioma cells using [3H]Ile5,6 deltorphin II; assay type: cell-based
Sequence of Delta-type opioid receptor (P33533 whole entry): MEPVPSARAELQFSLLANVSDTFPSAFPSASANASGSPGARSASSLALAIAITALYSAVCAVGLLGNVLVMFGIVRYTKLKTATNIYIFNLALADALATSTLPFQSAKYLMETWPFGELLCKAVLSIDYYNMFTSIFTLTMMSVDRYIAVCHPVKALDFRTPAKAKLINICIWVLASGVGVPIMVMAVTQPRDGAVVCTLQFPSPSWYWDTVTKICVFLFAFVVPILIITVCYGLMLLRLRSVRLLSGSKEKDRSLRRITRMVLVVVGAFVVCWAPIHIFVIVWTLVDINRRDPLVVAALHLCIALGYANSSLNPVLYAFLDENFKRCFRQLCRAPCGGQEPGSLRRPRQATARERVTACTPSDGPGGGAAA

[5] = Selectivity ratio was determined; set-up: reference not given here
Mu-type opioid receptor = Mu-type opioid receptor (Rattus norvegicus, UniProt P33535); test: In vitro binding affinity at opioid receptor mu 1 was determined in C6 rat glioma cells using [3H]DAMGO; assay type: cell-based
Sequence of Mu-type opioid receptor (P33535 whole entry): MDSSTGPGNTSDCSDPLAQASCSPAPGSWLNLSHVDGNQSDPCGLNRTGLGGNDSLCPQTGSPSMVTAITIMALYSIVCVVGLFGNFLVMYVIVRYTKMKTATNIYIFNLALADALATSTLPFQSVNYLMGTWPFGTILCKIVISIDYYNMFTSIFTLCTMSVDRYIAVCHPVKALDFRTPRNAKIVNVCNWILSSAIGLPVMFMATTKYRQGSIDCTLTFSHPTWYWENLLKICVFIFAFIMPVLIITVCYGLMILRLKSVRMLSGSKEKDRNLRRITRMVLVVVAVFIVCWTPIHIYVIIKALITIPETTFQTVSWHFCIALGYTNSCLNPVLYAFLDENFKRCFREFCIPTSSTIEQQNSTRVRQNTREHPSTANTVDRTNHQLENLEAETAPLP

Row | SMILES | ED50 [1] | ED50 [2] | Ki [3] | Ki [4] | Ratio [5] | Ki (Mu-type opioid receptor)
1 | CN1CC[C@]23c4c5ccc(O)c4O[C@H]2[C@@H](O)C=C[C@H]3[C@H]1C5 [MORPHINE] | 400 µg/kg | 1900 µg/kg | – | – | – | –
2 | C=CCN1CC[C@]23c4c5ccc(O)c4O[C@H]2C(=O)CC[C@@]3(OCCCc2ccccc2)[C@H]1C5 | – | 6 µg/kg | 0.11 nM | 0.26 nM | – | –
3 | O=C1CC[C@@]2(OCCCc3ccccc3)[C@H]3Cc4ccc(O)c5c4[C@@]2(CCN3CC2CCC2)[C@H]1O5 | – | 8 µg/kg | 0.49 nM | 0.46 nM | 1.96 and 1.84 | 0.25 nM
4 | COc1ccc2c3c1O[C@H]1C(=O)CC[C@@]4(OCCCc5ccccc5)[C@@H](C2)N(CC2CCCO2)CC[C@]314 (stereo partly specified) | – | 760 µg/kg | 61.4 nM | 6.2 nM | – | 3.8 nM
5 | CCCN1CC[C@]23c4c5ccc(O)c4O[C@H]2C(=O)CC[C@@]3(OCCCc2ccccc2)[C@H]1C5 | 0.9 µg/kg | 2 µg/kg | 0.37 nM | 0.93 nM | 4.11 and 10.3 | 0.09 nM
6 | O=C1CC[C@@]2(OCCCc3ccccc3)[C@H]3Cc4ccc(O)c5c4[C@@]2(CCN3CCc2ccccc2)[C@H]1O5 | – | 110 µg/kg | – | – | – | –
7 | O=C1CC[C@@]2(OCCCc3ccccc3)[C@H]3Cc4ccc(O)c5c4[C@@]2(CCN3CC2CCCO2)[C@H]1O5 (stereo partly specified) | 2 µg/kg | 7 µg/kg | 0.08 nM | 0.09 nM | 0.4 and 0.45 | 0.2 nM
8 | CO[C@@]12CCC(=O)[C@]3(C)Oc4c(O)ccc5c4[C@@]31CCN(C)[C@@H]2C5 | 9 µg/kg | 30 µg/kg | 304 nM | 40.9 nM | – | 0.023 nM
9 | O=C1CC[C@@]2(OCCCc3ccccc3)[C@H]3Cc4ccc(O)c5c4[C@@]2(CCN3CC2CC2)[C@H]1O5 | 6 µg/kg | 3 µg/kg | 0.41 nM | – | – | –
10 | COc1ccc2c3c1O[C@H]1C(=O)CC[C@@]4(OCCCc5ccccc5)[C@@H](C2)N(CCc2ccccc2)CC[C@]314 | – | 80 µg/kg | – | – | – | –
